Published values gathered from unrelated publications.
Protocols differ between the studies behind these lines.
Cell line: MRC5
Observed: cell growth or viability

O=C(C=C[c-]1cccc1)c1ccc[nH]1.[Fe+2].c1cc[cH-]c1  viability (MTT; 100 µM): ~100%
COc1ccc(CN2C[C@H]3CC[C@@H]4[C@]5(C)COC(C)(C)O[C@@H]5CC[C@@]4(C)[C@@H]3C[C@@H]2C2=CCOC2=O)cc1  cell death (ATP luminescence; 25 µM, 72 h): 5.1%
Cc1cn([C@@H]2C[C@H](O)[C@@H](CNC(=O)Nc3ccc(OCc4ccccc4)cc3)O2)c(=O)[nH]c1=O  CC50: > 50 µM
CC(C)=CCC/C(C)=C/COc1ccc2ccc(=O)oc2c1  IC50 (MTT; 24 h): 68.9 µM
COC(=O)N[C@H](C(=O)N1CCC[C@H]1c1nc(-c2ccc(-c3ccc(-c4c[nH]c([C@@H]5CCCN5C(=O)[C@@H](NC(=O)OC)C(C)C)n4)cc3)cc2)c[nH]1)C(C)C  CC50 (5 days): 29 µM
Cc1cn([C@@H]2C[C@H](O)[C@@H](CNC(=O)Nc3ccc(N4CCCCC4)cc3)O2)c(=O)[nH]c1=O  CC50: > 50 µM
CCCCN1C[C@H]2CC[C@@H]3[C@](C)(COC(C)=O)[C@H](OC(C)=O)CC[C@@]3(C)[C@@H]2C[C@@H]1C1=CCOC1=O  cell death (ATP luminescence; 25 µM, 72 h): -6%
COc1c2ccoc2c(OCC=C(C)C)c2oc(=O)ccc12  IC50 (MTT; 24 h): > 100 µM
